Assay results reported in ChEMBL document CHEMBL4513216, “Probing the Open Global Health Chemical Diversity Library for Multistage-Active Starting Points for Next-Generation Antimalarials” (ACS Infect Dis, 2020).

Assay: Toxicity liver stage against HepG2, at 10uM
Format: cell-based
Set-up: test concentration 10 uM, cell line HepG2-A16-CD81EGFP
Conditions: human, HepG2-A16-CD81EGFP cells; read-out: INHIBITION
Method in brief: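 Uninfected HepG2-A16-CD81EGFP cells, 3 × 10^3 per well, 1536-well, plated on prespotted compound at 10 μM final, parasite-free screening media added to match infected plates; puromycin 10 μM positive, DMSO 0.5% negative; run in parallel with 48 h PbLuc assay at 37 °C, 5% CO2; viability by CellTiter-Glo luminescence, normalized to controls.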

Row | Compound | cytotoxicity at 10 µM [%]
1 | CC(C)Cc1cc(CNC(=O)C2CCCN(Cc3ccco3)C2)no1 (configuration not stated) | 3.11
2 | Cc1cc(F)c(S(=O)(=O)N(C)CCn2cccn2)cc1F | 0.532
3 | O=C1Nc2ccccc2C12CCCN(Cc1ccc3c(c1)OCCO3)C2 (configuration not stated) | 0.529
4 | NC(=O)CCn1cc(CNCCCc2csc(N)n2)c2ccccc21 | 3.1
5 | CCc1noc(C(C)N2CCN(C(=O)CN3CCOCC3)CC2)n1 (configuration not stated) | -9.17
6 | C[C@@H]1CN(Cc2ccncc2)C[C@]1(C)O | 1.6
7 | O=C(NCc1ccccc1CN1CCCC1=O)Nc1nncs1 | -2.82
8 | O=S(=O)(NC1=NCN(CCc2cccs2)CN1)c1ccc(F)cc1 | -1.01
9 | CN1CCN(C(=O)c2cc3sccc3n2Cc2ccccc2Cl)CC1 | 2.3
10 | O=C(Cc1ccccn1)N1CCN(C(=O)c2cccc3[nH]ncc23)CC1 | -2.48
11 | Cc1cc(C(=O)N(C)C(C)CC(C)C)on1 (configuration not stated) | -4.6
12 | CN(C)C(C(=O)N1CCN(CCn2cccc2)CC1)c1cccc(F)c1 (configuration not stated) | -22.8
13 | CCN(CC)C(=O)c1nnsc1-c1ccc(Cl)cc1 | 2.74
14 | CCc1cc(CNC(=O)N2CCC(Cc3cnn(C)c3)C2)on1 (configuration not stated) | -6.04
15 | O=C(c1ccc2nncn2c1)N1CCSC2(CCCCC2)C1 | -5.32
16 | O=C(Nc1cccnc1)C1Cc2nc(-c3ccsc3)sc2N1CC1CC1 (configuration not stated) | 14.5
17 | Cc1nn(C)c2nc(N3CCN(Cc4nccn4C)CC3)sc12 | -4.66
18 | O=C(O)c1ccnc(-c2ccnc(COc3ccc(Cl)cc3)n2)c1 | -6.67
19 | Cc1ccc(N2CCCC(NCc3cnc(C)s3)C2)nn1 (configuration not stated) | -0.755
20 | CN(C)C(=O)N[C@@H]1CN(Cc2ccc3c(c2)OCO3)[C@@H]2CCCO[C@@H]21 | -6.93
21 | COC(=O)CC(NC(=O)c1cccc(N2CCCC2=O)c1)C(=O)OC (configuration not stated) | -55.6
22 | CCOc1cc(C)nc(N2CCN(C(=O)c3csnn3)CC2)n1 | 2.85
23 | CNC(=O)[C@@H](c1ccccc1OC)N1CCC[C@H]1C(=O)NC(C)(C)C | -6.67

Row | Compound | cytotoxicity at 10 µM [%]
24 | CC(=O)Nc1ccc(SCC(=O)NCC2CCCO2)nn1 (configuration not stated) | -16.7
25 | N#Cc1cccc(N2CCC(CO)(CCOc3ccccc3)CC2)n1 | -42.8
26 | Cc1noc(C)c1CNC(=O)NCCC(=O)N1CCCc2ccccc21 | -0.353
27 | COc1cc(N(C)Cc2cc(C(C)(C)C)n[nH]2)ncn1 | -11.1
28 | Cc1cnn(CCNCC(O)COc2cc(Cl)ccc2Cl)c1 (configuration not stated) | 2.22
29 | CN(Cc1ccsc1)c1nc(-c2ccccn2)nc2c1CCNCC2 | -6.18
30 | O=C(c1cccnc1)N1CC[C@H](OCC2CC2)[C@@H]1Cc1cccnc1 | -0.53
31 | CC(C)N1CCOCC2(CCCN(C(=O)c3cncn3C)C2)C1 (configuration not stated) | -1.09
32 | c1cc(-c2noc(CN3CCc4c(ncn4C4CC4)C3)n2)cs1 | 4.71
33 | CCC(=O)N1CCC(c2nc(C)ncc2-c2ccncc2)CC1 | 6.04
34 | Cc1cc(C)n(CC2CCCCN2C(=O)CCc2ccncc2)n1 (configuration not stated) | 2.1
35 | CC(NC(=O)N1CCC(OCc2ccccc2)CC1)c1nncn1C (configuration not stated) | -1.49
36 | COCCC(=O)NCC1COc2cc(OC)ccc2C1 (configuration not stated) | 0.0723
37 | Cc1ccccc1N1CCN(C(=O)CC(C)C)CC1 | -1.26
38 | COc1coc(C(=O)Nc2ccncc2)cc1=O | -14.4
39 | Cc1cc(CC(=O)NCC(O)c2ccc(OC(F)F)cc2)n[nH]1 (configuration not stated) | -0.988
40 | Cc1cc(C)n(CC2CN(Cc3nc(-c4ccoc4)no3)CCO2)n1 (configuration not stated) | -8.13
41 | CC(C)(C)c1nnc(CN2CCOC(Cn3cccn3)C2)o1 (configuration not stated) | -10.2
42 | CCc1cc(N(C)Cc2cc[nH]n2)n2nc(C)c(C)c2n1 | 24
43 | Cc1cc(=O)[nH]c(SC(C)C(=O)N2CCC(NS(C)(=O)=O)CC2)n1 (configuration not stated) | -10.4
44 | Cc1nc(C2CCN(Cc3ncc[nH]3)CC2)no1 | -28
45 | CN1CCN(Cc2nnc(C3CCN(CC4CC4)CC3)n2C)CC1 | -13.6
46 | CC(C)CC(C)NC1CCN(c2cccc(-c3cscn3)c2)CC1 (configuration not stated) | -56.8

Row | Compound | cytotoxicity at 10 µM [%]
47 | CN1CCN(C(=O)CCc2cc(Br)cs2)CC1 | -5.35
48 | COc1ccc(C2=CCN(C(=O)C3CCC3)CC2)cc1 | -13.1
49 | O=C(CCc1ccccc1F)N1CCC(Nc2cccnn2)CC1 | -3.78
50 | CC(NC(=O)NCc1cccnc1N1CCCCC1)c1nccs1 (configuration not stated) | -7.95
51 | CCSc1cc(C(=O)N(Cc2cnn(C)c2)C(C)C)ccn1 | 4.64
52 | CN(C)C(=O)CCCn1ccc(NCc2ccc(C#N)cc2)n1 | 1.92
53 | CN(C)Cc1nc(C2(NC(=O)Nc3cccc(F)c3)CCCC2)no1 | 2.32
54 | Cc1cc(C2CCCN2C(=O)c2ccc(OCC(N)=O)cc2)no1 (configuration not stated) | -43.9
55 | Cc1cccc(CN2C[C@@H]3OCCN(C)[C@@H]3C2)n1 | 1.73
56 | CC(C)N1[C@H](CN(C)C)C[C@@H]2CN(c3ncc(F)cn3)CC[C@@H]21 | 11.7
57 | Cc1ncsc1-c1nnc(C2CCN(Cc3ccc(Cl)cc3)CC2)o1 | -4.41
58 | C[C@H]1CN(C(=O)c2ccoc2)C[C@@]12CCN(CCN(C)C)C2=O | -1.77
59 | CCOc1ccc(-c2ccnc(COc3ccccc3)n2)cc1C(=O)O | -1.84
60 | CC(C(=O)O)N1CCc2onc(-c3ccc4c(c3)OCO4)c2C1 (configuration not stated) | -6.46
61 | CCc1nc(CN(C)C2CCN(CC(F)(F)F)C2)no1 (configuration not stated) | -16.8
62 | O=C(CCc1ccncc1)Nc1ccc(OCC2CC2)cc1 | -2.56
63 | CCS(=O)(=O)N1CCOC2(CCCN(c3ccccn3)C2)C1 (configuration not stated) | 3.16
64 | CC1=NOC(C(=O)N(C)CCCn2nc(C)cc2C)C1 (configuration not stated) | 3.53
65 | CCN1CCC(CNCc2c[nH]nc2C(C)(C)C)C1 (configuration not stated) | -7.77
66 | Cc1ccc(CC(=O)N(C)CC2(O)CCCN(c3ccccn3)C2)s1 (configuration not stated) | -14.1
67 | O[C@H]1CN(Cc2c[nH]nc2-c2ccccc2)CC[C@@]12CCCO2 | 10.3
68 | CCNC(=O)[C@@H]1C[C@H](N)CN1Cc1ccc(Sc2ccc(C)cc2)o1 | -48.3
69 | Cc1cc(C)n(CCNc2ncnc3c2NC(=O)CN3)n1 | 6.61

Row | Compound | cytotoxicity at 10 µM [%]
70 | c1ccc(OCCN2CCc3c(ncn3C3CC3)C2)cc1 | -10.3
71 | Oc1cc(CNCCN2CCCCC2)nc2c(F)cccc12 | -1.16
72 | CSc1nccc(N2CCN(C)C3(CCC(=O)N(CC4CC4)CC3)C2)n1 (configuration not stated) | 5.6
73 | CC(C)(C)NC(=O)COc1ccc(CNCc2ccccn2)cc1 | -11.5
74 | CC(=O)NCc1nccnc1C1CCN(C(=O)c2cc[nH]n2)CC1 | -6.74
75 | Cn1ccc(C(=O)N2CCCCC23CC(=O)N(Cc2ccccc2)C3)n1 (configuration not stated) | 3.64
76 | O=C1CC2(CCN(c3nncs3)C2)CN1c1cncnc1 (configuration not stated) | -0.376
77 | Cc1cc(C(=O)NC2(C#N)CCCC2)c(C)n1-c1cccnc1 | -3.15
78 | CC(C)(C)c1ncc(C(=O)NCCNc2ncccn2)s1 | -1.62
79 | CN(C)C(=O)CO[C@H]1CO[C@@]2(CCN(S(C)(=O)=O)C2)C1 | -106
80 | Cc1[nH]c(-c2ccccc2)nc1C(=O)N1CCc2[nH]cnc2C1C(=O)O (configuration not stated) | 2.43
81 | CCc1nc(CN2CCN(CC(O)c3ccccc3)CC2)no1 (configuration not stated) | -15.3
82 | Cc1nc(C)c(C(C)NC(=O)NCCNc2cccc(F)c2C#N)s1 (configuration not stated) | -1.37
83 | CN1CCC2(CC1)CN(C(=O)c1cccnc1)c1ccc(Cl)cc12 | -109
84 | COc1ccccc1CNC(=O)N1CCN(Cc2cc(C)on2)CC1 | -9.07
85 | COCCNC(=O)NC1(c2ccccc2F)CC1 | -0.421
86 | O=C(NCCCOCC1CC1)Nc1ccc(-n2cncn2)c(F)c1 | -0.132
87 | Cc1nc(C(=O)N2CCC(Nc3cccnn3)CC2)cs1 | 6.74
88 | CN(C)CC1CSCCCN1S(=O)(=O)Cc1ccc(C(F)(F)F)cc1 (configuration not stated) | -5.36
89 | O=C(NCCC1CN(Cc2c[nH]cn2)CCO1)Nc1ccccc1 (configuration not stated) | -1.92
90 | CC(C)(C)OC(=O)NC1CCC(NC(=O)c2ccc[nH]2)CC1 (configuration not stated) | -17.1
91 | CC(NC(=O)C1CCN(C(=O)C2CC2)CC1)c1nncn1C(C)C (configuration not stated) | 1.33
92 | CN(Cc1cncnc1)Cc1cn2c(n1)CN(C1CCOC1)CC2 (configuration not stated) | -9.36

Row | Compound | cytotoxicity at 10 µM [%]
93 | CCC(=O)N1CCCCC1c1nc(CN(C)C(C)=O)cc(N(C)C)n1 (configuration not stated) | -3.17
94 | O=C(c1ccncc1)N1CCC(Oc2cccc(C(F)(F)F)c2)CC1 | 14.1
95 | CCCN1CCCCC1C(=O)Nc1ccc(-c2nnc[nH]2)cc1 (configuration not stated) | 4.64
96 | COc1ccc(NC(=O)Cn2nc(C)c(C)cc2=O)cc1 | 4.2
97 | COCCn1ccnc1C1CCCN(c2cnccn2)C1 (configuration not stated) | 3.23
98 | Cc1cc(C)n(CC2CN(CC(=O)Nc3ccncc3)CCO2)n1 (configuration not stated) | -3.18
99 | CCC1CCCCN1C(=O)c1ccc2[nH]nnc2c1 (configuration not stated) | -10.7
100 | O=C(NCc1ccccc1)C1CN(c2ccccn2)CCO1 (configuration not stated) | -2.44
101 | CC(=O)NCc1nnc2n1CCN(c1ncnc3c(C)csc13)CC2 | 4.71
102 | Cc1ccc(CN2CCc3ncc(CNC(=O)C4CCC4)n3CC2)o1 | 8.71
103 | COc1ncccc1CNC(=O)CN1CCCCCC1=O | -10.4
104 | CS(=O)(=O)NC[C@H]1OC[C@@H]2CCN(Cc3ccc(F)cc3)C[C@@H]21 | -2.26
105 | Cn1cccc1C(=O)N1CCN(Cc2cccnc2)c2ncccc2C1 | 10.9
106 | CCc1nsc(N2CCOC3(CCCC3)C2)n1 | 6.05
107 | CN(C)C(CNc1c(NCc2ccco2)c(=O)c1=O)c1ccccc1 (configuration not stated) | 5.16
108 | CCCN(C(=O)CN1CCn2c(nnc2C2CC2)C1)C1=CCCCC1 | 6.19
109 | CS(=O)(=O)c1ccc(NCc2ccc(F)cc2)cn1 | 8.08
110 | COc1ccc(N2CCN(CC(O)c3cc(C)ccc3C)CC2)cc1 (configuration not stated) | 7.25
111 | O=C(CN1CCS(=O)(=O)CC1)NCc1ccccc1F | 6.32
112 | Cc1ccsc1C(=O)N1CCC(O)(CN2CCc3ccccc3C2)C1 (configuration not stated) | 0.803
